According to ChEMBL document CHEMBL1148638, “Aminopyridine-based c-Jun N-terminal kinase inhibitors with cellular activity and minimal cross-kinase activity” (J Med Chem, 2006):

Legend:
[1] = molecular target: Serine/threonine-protein kinase pim-2 (Homo sapiens, UniProt Q9P1W9); test: Inhibition of Pim2
[2] = molecular target: Tyrosine-protein kinase Blk (Homo sapiens, UniProt P51451)
[3] = molecular target: Activated CDC42 kinase 1 (Homo sapiens, UniProt Q07912); test: Inhibition of CDC42
Method in brief: (§1)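 Recombinant kinases were commercial, or baculovirus-expressed and purified by His-tag or GST affinity. Each was incubated 1 h with biotinylated substrate peptide (2 µM), γ-[33P]-ATP (5 µM) and inhibitor (3-10000 nM, 2% DMSO) in 25 mM Hepes pH 7.5, 10 mM MgCl2, Na3VO4. Reactions were stopped with EDTA/NaCl and read by streptavidin FlashPlate capture. IC50 came from titrations, converted to Ki by Cheng-Prusoff.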

[4] = molecular target: Mast/stem cell growth factor receptor Kit (Homo sapiens, UniProt P10721); test: Inhibition of cKit
Method in brief: (§2)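 Tyrosine kinases (recombinant, His/GST-purified or commercial) measured by HTRF: 0.5 µM biotinylated peptide, ATP 10 µM to 1 mM, inhibitor in 2% DMSO, 1 h in 50 mM Hepes pH 7.4 with MgCl2, MnCl2, Na3VO4, DTT, BSA. IC50 from six-point titrations; Ki via Cheng-Prusoff.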

[5] = molecular target: T1, Serine/threonine-protein kinase Sgk1 (Homo sapiens, UniProt O00141); test: Inhibition of SGK
T1 sequence (O00141 whole entry): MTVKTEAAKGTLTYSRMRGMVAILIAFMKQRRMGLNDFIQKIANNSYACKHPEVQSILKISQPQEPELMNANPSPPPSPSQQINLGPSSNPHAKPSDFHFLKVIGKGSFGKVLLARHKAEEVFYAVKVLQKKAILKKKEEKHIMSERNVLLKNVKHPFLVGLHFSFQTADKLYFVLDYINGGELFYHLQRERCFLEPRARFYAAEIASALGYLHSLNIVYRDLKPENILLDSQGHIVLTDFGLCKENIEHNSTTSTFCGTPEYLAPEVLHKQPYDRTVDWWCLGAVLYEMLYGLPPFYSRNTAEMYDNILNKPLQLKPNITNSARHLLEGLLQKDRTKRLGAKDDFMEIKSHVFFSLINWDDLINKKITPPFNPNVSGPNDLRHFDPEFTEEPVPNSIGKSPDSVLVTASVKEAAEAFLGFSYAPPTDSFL

[6] = molecular target: Tyrosine-protein kinase JAK2 (Homo sapiens, UniProt O60674); test: Inhibition of JAK2
Tyrosine-protein kinase JAK2, sequence (O60674 whole entry): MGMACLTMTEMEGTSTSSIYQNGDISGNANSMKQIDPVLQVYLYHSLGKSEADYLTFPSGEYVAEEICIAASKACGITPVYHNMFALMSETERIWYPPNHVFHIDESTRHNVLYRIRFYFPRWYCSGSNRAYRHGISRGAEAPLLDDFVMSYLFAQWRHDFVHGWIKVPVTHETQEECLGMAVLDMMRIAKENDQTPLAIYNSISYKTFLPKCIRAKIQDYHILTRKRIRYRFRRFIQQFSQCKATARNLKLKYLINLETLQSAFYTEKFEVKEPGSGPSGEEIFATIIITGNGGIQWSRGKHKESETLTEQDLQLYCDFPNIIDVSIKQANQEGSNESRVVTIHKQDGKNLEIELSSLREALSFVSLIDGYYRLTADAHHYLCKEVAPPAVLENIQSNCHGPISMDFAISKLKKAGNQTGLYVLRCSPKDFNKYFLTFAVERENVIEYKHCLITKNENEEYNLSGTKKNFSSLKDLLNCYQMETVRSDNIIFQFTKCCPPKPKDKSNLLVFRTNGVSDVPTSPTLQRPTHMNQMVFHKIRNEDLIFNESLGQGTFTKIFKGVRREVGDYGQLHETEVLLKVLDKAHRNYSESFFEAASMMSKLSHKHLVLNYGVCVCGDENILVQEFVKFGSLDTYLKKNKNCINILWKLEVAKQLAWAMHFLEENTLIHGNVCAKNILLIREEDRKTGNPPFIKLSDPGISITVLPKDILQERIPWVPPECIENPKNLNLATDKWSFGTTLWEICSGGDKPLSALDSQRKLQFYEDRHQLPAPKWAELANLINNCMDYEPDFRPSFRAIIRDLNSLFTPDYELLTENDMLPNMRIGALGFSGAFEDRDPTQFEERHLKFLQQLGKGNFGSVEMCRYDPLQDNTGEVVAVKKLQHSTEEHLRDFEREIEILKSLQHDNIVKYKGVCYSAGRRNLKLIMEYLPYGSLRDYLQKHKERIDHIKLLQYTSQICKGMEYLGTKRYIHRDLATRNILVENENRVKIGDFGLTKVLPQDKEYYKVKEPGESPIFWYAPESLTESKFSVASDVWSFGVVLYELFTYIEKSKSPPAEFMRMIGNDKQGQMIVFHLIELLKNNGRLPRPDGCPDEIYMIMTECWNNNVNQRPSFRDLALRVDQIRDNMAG
Method in brief: (§3)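 Recombinant tyrosine kinases were incubated 1 h with biotinylated peptide (0.5 µM), ATP (10 µM to 1 mM) and inhibitor in 2% DMSO. Buffer was 50 mM Hepes pH 7.4 with MgCl2, MnCl2 and vanadate. Detection was HTRF: Eu anti-pY antibody plus streptavidin-APC, read 60 min later. IC50 came from titration curves, converted to Ki by Cheng-Prusoff.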

[7] = molecular target: Receptor tyrosine-protein kinase erbB-2 (Homo sapiens, UniProt P04626); test: Inhibition of ErbB2; method in brief: as §3
[8] = molecular target: Tyrosine-protein kinase Lyn (Homo sapiens, UniProt P07948); test: Inhibition of Lyn; method in brief: as §3
[9] = molecular target: T2, Calcium/calmodulin-dependent protein kinase type IV (Homo sapiens, UniProt Q16566); test: Inhibition of CaMK4; method in brief: as §1
T2 sequence (Q16566 whole entry): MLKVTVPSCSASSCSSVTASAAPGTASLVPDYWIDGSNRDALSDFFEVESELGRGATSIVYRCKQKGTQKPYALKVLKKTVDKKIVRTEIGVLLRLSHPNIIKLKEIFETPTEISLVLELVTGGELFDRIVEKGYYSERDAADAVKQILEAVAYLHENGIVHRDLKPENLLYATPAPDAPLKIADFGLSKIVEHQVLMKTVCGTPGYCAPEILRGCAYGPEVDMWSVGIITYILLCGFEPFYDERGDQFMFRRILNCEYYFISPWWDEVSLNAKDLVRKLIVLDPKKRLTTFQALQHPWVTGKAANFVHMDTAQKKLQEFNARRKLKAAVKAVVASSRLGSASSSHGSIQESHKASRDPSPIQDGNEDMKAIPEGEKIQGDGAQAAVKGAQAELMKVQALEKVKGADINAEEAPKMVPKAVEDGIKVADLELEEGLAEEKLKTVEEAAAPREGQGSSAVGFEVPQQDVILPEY

[10] = molecular target: Tyrosine-protein kinase Fyn (Homo sapiens, UniProt P06241); test: Inhibition of Fyn; method in brief: as §3
Tyrosine-protein kinase Fyn, sequence (P06241 whole entry): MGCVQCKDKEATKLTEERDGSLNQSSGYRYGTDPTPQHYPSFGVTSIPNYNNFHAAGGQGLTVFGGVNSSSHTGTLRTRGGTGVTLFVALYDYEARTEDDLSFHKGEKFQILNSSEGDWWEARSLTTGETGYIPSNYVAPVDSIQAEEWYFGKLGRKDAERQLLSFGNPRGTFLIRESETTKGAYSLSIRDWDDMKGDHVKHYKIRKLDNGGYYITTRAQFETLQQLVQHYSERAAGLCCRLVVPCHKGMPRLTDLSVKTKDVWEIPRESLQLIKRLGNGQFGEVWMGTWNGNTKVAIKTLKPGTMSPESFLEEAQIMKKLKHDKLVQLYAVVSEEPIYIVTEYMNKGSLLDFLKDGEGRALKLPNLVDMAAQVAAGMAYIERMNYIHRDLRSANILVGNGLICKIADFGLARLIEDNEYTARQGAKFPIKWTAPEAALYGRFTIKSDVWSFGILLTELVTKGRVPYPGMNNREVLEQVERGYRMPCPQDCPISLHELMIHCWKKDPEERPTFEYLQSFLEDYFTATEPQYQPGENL

[11] = molecular target: Tyrosine-protein kinase JAK3 (Homo sapiens, UniProt P52333); test: Inhibition of JAK3; method in brief: as §3
[12] = molecular target: Tyrosine-protein kinase ABL1 (Homo sapiens, UniProt P00519); test: Inhibition of Abl; method in brief: as §3
Tyrosine-protein kinase ABL1, sequence (P00519 whole entry): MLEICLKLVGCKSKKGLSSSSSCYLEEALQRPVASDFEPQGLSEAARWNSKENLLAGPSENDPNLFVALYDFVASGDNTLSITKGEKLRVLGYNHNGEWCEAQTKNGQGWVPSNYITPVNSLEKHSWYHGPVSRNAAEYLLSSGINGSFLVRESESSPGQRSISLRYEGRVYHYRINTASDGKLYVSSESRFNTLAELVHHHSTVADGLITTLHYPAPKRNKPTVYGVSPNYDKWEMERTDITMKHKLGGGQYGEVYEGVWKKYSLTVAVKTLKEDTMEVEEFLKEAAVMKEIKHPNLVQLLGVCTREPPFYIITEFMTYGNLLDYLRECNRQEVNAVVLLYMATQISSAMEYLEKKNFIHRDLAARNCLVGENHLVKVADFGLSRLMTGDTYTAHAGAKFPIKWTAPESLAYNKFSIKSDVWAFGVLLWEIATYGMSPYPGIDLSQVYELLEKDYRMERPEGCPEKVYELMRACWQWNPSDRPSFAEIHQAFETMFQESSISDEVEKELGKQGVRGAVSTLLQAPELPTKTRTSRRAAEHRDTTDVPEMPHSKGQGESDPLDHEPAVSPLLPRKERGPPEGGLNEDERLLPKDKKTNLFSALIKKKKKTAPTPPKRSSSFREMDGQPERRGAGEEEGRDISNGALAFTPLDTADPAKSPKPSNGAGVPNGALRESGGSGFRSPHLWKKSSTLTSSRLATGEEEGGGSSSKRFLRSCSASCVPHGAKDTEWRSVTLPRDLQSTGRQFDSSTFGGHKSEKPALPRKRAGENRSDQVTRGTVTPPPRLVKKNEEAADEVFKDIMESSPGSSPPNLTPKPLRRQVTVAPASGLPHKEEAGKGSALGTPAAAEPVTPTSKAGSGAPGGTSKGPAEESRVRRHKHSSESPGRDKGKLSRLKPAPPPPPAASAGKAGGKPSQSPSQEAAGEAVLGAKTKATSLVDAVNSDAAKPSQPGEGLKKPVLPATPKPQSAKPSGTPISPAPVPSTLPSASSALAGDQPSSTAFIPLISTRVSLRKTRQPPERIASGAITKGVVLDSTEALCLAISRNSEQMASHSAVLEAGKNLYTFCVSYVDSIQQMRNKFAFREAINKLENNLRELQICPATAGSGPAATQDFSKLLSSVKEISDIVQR

[13] = molecular target: Vascular endothelial growth factor receptor 1 (Homo sapiens, UniProt P17948); test: Inhibition of Flt1; method in brief: as §3
[14] = molecular target: Death-associated protein kinase 3 (Homo sapiens, UniProt O43293); test: Inhibition of ZipK
Death-associated protein kinase 3, sequence (O43293 whole entry): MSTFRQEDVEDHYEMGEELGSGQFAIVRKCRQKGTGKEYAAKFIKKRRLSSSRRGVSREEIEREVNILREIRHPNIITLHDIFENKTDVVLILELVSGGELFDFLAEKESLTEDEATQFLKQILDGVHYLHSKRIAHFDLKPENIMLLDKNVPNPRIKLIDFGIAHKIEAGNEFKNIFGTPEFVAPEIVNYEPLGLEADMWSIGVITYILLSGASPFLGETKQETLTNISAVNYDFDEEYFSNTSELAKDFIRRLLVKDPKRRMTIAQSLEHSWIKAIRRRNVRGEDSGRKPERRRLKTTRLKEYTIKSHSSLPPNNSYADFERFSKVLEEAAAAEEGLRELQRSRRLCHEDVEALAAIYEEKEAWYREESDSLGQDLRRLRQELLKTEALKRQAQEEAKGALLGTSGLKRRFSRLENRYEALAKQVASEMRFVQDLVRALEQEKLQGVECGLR

[15] = molecular target: Fibroblast growth factor receptor (Homo sapiens, UniProt P22607+P11362+P22455+P21802); test: Inhibition of FGFR; type: protein assay; method in brief: as §3
[16] = molecular target: Insulin receptor (Homo sapiens, UniProt P06213)
[17] = molecular target: Fibroblast growth factor receptor 3 (Homo sapiens, UniProt P22607); test: Inhibition of FGFR3; method in brief: as §3
[18] = molecular target: Macrophage colony-stimulating factor 1 receptor (Homo sapiens, UniProt P07333); test: Inhibition of CSF1R; method in brief: as §3
[19] = molecular target: Non-receptor tyrosine-protein kinase TYK2 (Homo sapiens, UniProt P29597); test: Inhibition of Tyk2; method in brief: as §2
[20] = molecular target: Proto-oncogene tyrosine-protein kinase Src (Homo sapiens, UniProt P12931); test: Inhibition of Src; method in brief: as §2
[21] = molecular target: 3-phosphoinositide-dependent protein kinase 1 (Homo sapiens) (UniProt O15530); test: Inhibition of PDK1
[22] = molecular target: Serine/threonine-protein kinase PAK 4 (Homo sapiens, UniProt O96013); test: Inhibition of PAK4; method in brief: as §1
[23] = molecular target: Receptor-type tyrosine-protein kinase FLT3 (Homo sapiens, UniProt P36888); test: Inhibition of Flt3; method in brief: as §3
[24] = molecular target: Inhibitor of nuclear factor kappa-B kinase subunit beta (Homo sapiens, UniProt O14920); test: Inhibition of IKK-beta; method in brief: as §1
[25] = molecular target: High affinity nerve growth factor receptor (Homo sapiens, UniProt P04629)
[26] = molecular target: Hepatocyte growth factor receptor (Homo sapiens, UniProt P08581)
[27] = molecular target: BDNF/NT-3 growth factors receptor (Homo sapiens, UniProt Q16620); test: Inhibition of TrkB; method in brief: as §2
[28] = molecular target: Tyrosine-protein kinase Lck (Homo sapiens, UniProt P06239)
[29] = Plasma clearance in iv dosed Sprague-Dawley rat; type: ADME, organism-based
[30] = Oral bioavailability in Sprague-Dawley rat; type: ADME, organism-based; conditions: in vivo
[31] = AUC in po dosed Sprague-Dawley rat; type: ADME, organism-based; conditions: plasma
Method in brief: (§4)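 Sprague-Dawley rats were dosed orally. Oral half-life is reported in hours and Cmax as the maximum plasma concentration in µM. AUC is total oral exposure from t = 0 to t = ∞, in µg·h/mL.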

[32] = Tmax in po dosed Sprague-Dawley rat; type: ADME, organism-based; conditions: in vivo
[33] = molecular target: Mitogen-activated protein kinase 13 (Homo sapiens, UniProt O15264)
[34] = Volume of distribution at steady state in iv dosed Sprague-Dawley rat; type: ADME, organism-based; conditions: in vivo, read-out: Vss
[35] = AUC in iv dosed Sprague-Dawley rat; type: ADME, organism-based; conditions: plasma
Method in brief: (§5)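 Sprague-Dawley rats received 5 mg/kg intravenously. Half-life is reported in hours. AUC is total drug exposure after iv dosing, from t = 0 to t = ∞, in µg·h/mL.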

[36] = Cmax in po dosed Sprague-Dawley rat; type: ADME, organism-based; set-up: route oral; conditions: in vivo; method in brief: as §4
[37] = Half life in po dosed Sprague-Dawley rat; type: ADME, organism-based; conditions: in vivo; method in brief: as §4
[38] = Half life in iv dosed Sprague-Dawley rat; type: ADME, organism-based; conditions: in vivo; method in brief: as §5
[39] = Volume of distribution in iv dosed Sprague-Dawley rat; type: ADME, organism-based; conditions: in vivo, read-out: Vdss

Activated CDC42 kinase 1, sequence (Q07912 whole entry): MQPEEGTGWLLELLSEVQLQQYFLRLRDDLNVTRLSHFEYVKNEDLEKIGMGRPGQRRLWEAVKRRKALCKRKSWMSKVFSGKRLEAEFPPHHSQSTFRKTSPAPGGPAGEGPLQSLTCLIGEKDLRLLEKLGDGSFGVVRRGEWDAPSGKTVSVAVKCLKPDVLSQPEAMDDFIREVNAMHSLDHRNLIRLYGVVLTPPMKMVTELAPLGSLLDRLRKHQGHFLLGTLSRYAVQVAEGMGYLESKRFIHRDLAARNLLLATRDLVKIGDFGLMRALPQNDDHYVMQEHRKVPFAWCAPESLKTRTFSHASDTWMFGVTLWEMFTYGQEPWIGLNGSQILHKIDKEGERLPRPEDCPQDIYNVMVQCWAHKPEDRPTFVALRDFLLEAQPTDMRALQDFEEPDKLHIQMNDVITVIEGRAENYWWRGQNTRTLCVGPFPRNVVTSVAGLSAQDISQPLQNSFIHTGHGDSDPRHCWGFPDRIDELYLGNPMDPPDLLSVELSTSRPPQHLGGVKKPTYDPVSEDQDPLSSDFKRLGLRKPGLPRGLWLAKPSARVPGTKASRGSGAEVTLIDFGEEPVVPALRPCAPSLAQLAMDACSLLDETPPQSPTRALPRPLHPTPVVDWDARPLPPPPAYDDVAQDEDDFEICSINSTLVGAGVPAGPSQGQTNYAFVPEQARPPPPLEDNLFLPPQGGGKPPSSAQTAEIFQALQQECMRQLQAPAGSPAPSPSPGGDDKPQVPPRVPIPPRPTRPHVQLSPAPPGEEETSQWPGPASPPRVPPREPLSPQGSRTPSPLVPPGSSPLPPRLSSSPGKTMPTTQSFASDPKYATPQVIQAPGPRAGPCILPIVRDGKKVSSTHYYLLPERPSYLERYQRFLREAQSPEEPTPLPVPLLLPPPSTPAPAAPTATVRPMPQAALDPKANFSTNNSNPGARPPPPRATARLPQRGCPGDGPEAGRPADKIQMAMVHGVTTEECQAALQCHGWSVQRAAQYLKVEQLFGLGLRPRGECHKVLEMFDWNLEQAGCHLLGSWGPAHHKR
Tyrosine-protein kinase Blk, sequence (P51451 whole entry): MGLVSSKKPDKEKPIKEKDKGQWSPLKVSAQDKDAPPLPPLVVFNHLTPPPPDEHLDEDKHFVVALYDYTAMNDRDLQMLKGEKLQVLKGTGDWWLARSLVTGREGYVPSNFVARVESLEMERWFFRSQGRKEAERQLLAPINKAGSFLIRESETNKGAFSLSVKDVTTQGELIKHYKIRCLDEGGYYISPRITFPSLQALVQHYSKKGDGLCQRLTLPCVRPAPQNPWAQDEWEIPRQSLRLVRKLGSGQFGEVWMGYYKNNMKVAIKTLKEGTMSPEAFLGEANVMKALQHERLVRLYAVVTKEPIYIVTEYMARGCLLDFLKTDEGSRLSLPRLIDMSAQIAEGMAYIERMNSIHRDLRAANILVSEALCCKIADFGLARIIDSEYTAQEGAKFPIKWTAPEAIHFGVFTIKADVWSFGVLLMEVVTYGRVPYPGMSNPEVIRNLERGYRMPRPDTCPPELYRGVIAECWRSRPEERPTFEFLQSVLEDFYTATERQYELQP

Ki [1] [µM]	Ki [2] [µM]	Ki [3] [µM]	Ki [4] [µM]	Ki [5] [µM]	Ki [6] [µM]	Ki [7] [µM]	Ki [8] [µM]	Ki [9] [µM]	Ki [10] [µM]	Ki [11] [µM]	Ki [12] [µM]	Ki [13] [µM]	Compound	Ki [14] [µM]	also measured
> 1.4	> 1.5	> 9.5	> 1.2	> 9.4	> 1.5	> 1.4	> 1.7	> 8.6	> 0.81	> 1.7	> 0.71	> 0.44	CCOc1nc(NC(C)=O)cc(N)c1C#N	> 1.4	
> 1.4	> 1.5	> 9.5	> 1.2	> 9.4	> 1.5	> 1.4	> 1.7	> 8.6	> 0.81	> 1.7	> 0.71	> 0.44	CC(=O)Nc1cc(N)c(C#N)c(-c2ccccc2)n1	> 1.4	Ki [15]: > 4.7 µM; Ki [16]: > 5.2 µM; Ki [17]: > 1.9 µM; Ki [18]: > 2.5 µM; Ki [19]: > 1.9 µM; Ki [20]: > 1.9 µM; Ki [21]: > 3.8 µM; Ki [22]: > 5.5 µM; Ki [23]: > 2.5 µM; Ki [24]: > 3.2 µM; Ki [25]: > 2.5 µM; Ki [26]: > 2.9 µM; Ki [27]: > 4.5 µM; Ki [28]: > 2.7 µM
		> 9.5		> 9.4				> 8.6					CCOc1nc(NC(=O)Cc2cc(OC)ccc2OC)cc(N)c1C#N		clearance [29]: 1.2 L/h/kg; bioavailability [30]: 2.7%; AUC [31]: 0.11 µg·h/mL; Tmax [32]: 1.98 min; Ki [33]: > 6.9 µM; Vd [34]: 1.2 L/kg; AUC [35]: 4.1 µg·h/mL; Cmax [36]: 0.31 µM; half-life [37]: 1.1 h; half-life [38]: 1.4 h; Vd [39]: 2.6 L/kg
